A selection: hits, their analogues and other compounds. The true share with any hit is near 3.9%.
tim23-1 inh: tim23-1 yeast growth inhibition | inhibition, % at 20 µM | S. cerevisiae tim23-1 growth, BacTiter-Glo luminescence, 24 h | 330,000 compounds, 1.3% hits;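 active = growth inhibition of the mutant yeast at or above 50%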;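 also: temperature-sensitive mutant grown at 25 °C; plate controls were DMSO-treated mutant yeast for no effect and medium wells lacking yeast for full effect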
TIM10 inh: growth inhibitors of TIM10 yeast strain; AID 463195; S. cerevisiae TIM10 strain growth, BacTiter-Glo luminescence, 24 h; 330,000 compounds, 1.4% hits; inhibition, % at 10 µM;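 active = inhibition of 40% or more at the single tested concentration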;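 also: wild-type TIM10 isogenic control strain grown at permissive 25 °C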
UPR CHOP act: apoptotic UPR (CHOP) activation | CHO-CHOP luciferase reporter, luminescence; percent of tunicamycin response over DMSO baseline | activation, % at 10 µM | 330,000 compounds, 0.34% hits | AID 449763;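 active = at 10 µM dose, activation of 40% or more, normalized to positive control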;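 also: 100% = tunicamycin at 10 µg/mL and 0% = DMSO alone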
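System: CHO CHOP reporter cells. Amount: 500 cells per well. Buffer or medium: F12 medium, 10% FBS. Compound dosing: one dose, 10 µM in 0.5% DMSO. Incubation: 6 h compound exposure at 37 °C after overnight seeding. Technique: Steady-Glo luciferase luminescence. Benchmarks: tunicamycin and DMSO controls.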
tim10-1 inh: growth inhibitors of tim10-1 mutant yeast. S. cerevisiae tim10-1 ts strain growth, BacTiter-Glo, 24 h. inhibition, % at 20 µM. 330,000 compounds, 2.2% hits. AID 463190;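 active = inhibition of at least 40%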;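 also: mutant grown at 25 °C; 0% = DMSO wells with yeast and 100% = wells holding no yeast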
XBP1 UPR activ: adaptive UPR (XBP1) activation. CHO-XBP1 luciferase reporter, IRE1-XBP1 UPR activation, luminescence; percent of tunicamycin response, DMSO as zero. activation, % at 20 µM. 330,000 compounds, 0.33% hits;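 active = versus positive control, 20 µM dose yields 30% or more activation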;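 also: 100% = tunicamycin at 10 µg/mL and 0% = DMSO only wells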
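Assay system: CHO-XBP1 luciferase reporter cells; Schedule: 6 h treatment, 37 °C; Detection: glow luminescence from Steady-Glo reagent; Benchmarks: high control tunicamycin 10 µg/mL final, low control DMSO vehicle only.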
tim10 confirm: confirmation of TIM10 yeast growth inhibitors. shares compounds with TIM10 inh. S. cerevisiae tim10 strain growth, BacTiter-Glo luminescence, 24 h. 4,600 compounds, 63% hits. inhibition, % at 10 µM;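 active = inhibition of yeast growth at or above a set limit in either of two replicates at 10 µM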;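 also: this counterscreen used the strain with wild-type TIM10; 0% = yeast with DMSO and 100% = medium wells lacking yeast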
Numbers without * were called inactive; · = no result given.

SMILES	tim23-1 inh	TIM10 inh	UPR CHOP act	tim10-1 inh	XBP1 UPR activ	tim10 confirm
CC(=O)NCCc1nc2cc(NC(=O)c3ccc([N+](=O)[O-])cc3)ccc2n1C	6	4	0	5	-2	·
CCOC(=O)C1CCN(S(=O)(=O)c2ccc3c(c2)CC(C)N3C(=O)C2CC2)CC1 (centres undefined)	36	40*	-1	2	-7	49*
CCC1(c2ccc(F)cc2)NC(=O)NC1=O (centres undefined)	4	7	2	-3	-4	·
COc1cccc2c(Nc3ccccc3C)cc(C)nc12	4	-9	2	0	-5	·
COc1ccccc1NC(=S)N/N=C/c1ccc(O)cc1	47	53*	7	37	4	-28
O=C(NCC(Cl)c1ccc2ccccc2c1)c1c(F)cccc1F (centres undefined)	24	1	3	33	3	·
Cc1cc(C)cc(OCC(=O)OCC(=O)Nc2cc(C)nn2-c2ccccc2)c1	-6	83*	-1	4	2	4
NC(=O)CC(NC(=O)c1cccc(Br)c1)c1ccc(NCCN2CCOCC2)c([N+](=O)[O-])c1 (centres undefined)	-5	43*	-1	7	0	-12
Cc1cccc(-n2c(-c3csc(C)c3C)n[nH]c2=S)c1	28	44*	1	39	0	-20
Cc1ccc(NC(=O)c2cc(C)n(-c3cccc(C)c3)c2C)cc1	43	34	6	16	2	·
O=C(NCCCNc1ccc(C(F)(F)F)cc1[N+](=O)[O-])c1cc(F)c(F)cc1Cl	4	26	-3	8	-2	·
Cc1cc(=O)oc2cc(OCC(=O)N3CCN(c4ccccc4)CC3)ccc12	24	6	3	2	0	·
Cc1c(C(=O)N2CCN(S(=O)(=O)c3ccccc3)CC2)oc2ccccc12	46	47*	0	38	-3	32*
O=C(NC1CC1)C1CC(=O)N(c2cccc(Cl)c2Cl)C1 (centres undefined)	8	-5	1	-1	0	·
Fc1ccc(CSc2nnc(-c3cnccn3)n2Cc2ccco2)cc1	42	41*	0	30	-1	26
Cn1cccc1/C=N/NC(=O)c1sc2ccccc2c1Cl	46	46*	1	8	8	49*
COc1ccccc1N1CC(C)(C)C(=O)N(C(=O)c2ccc(C)cc2)C1=S	49	43*	0	37	1	45*
COc1ccc(CC(=O)NC2CCCCCC2)c(OC)c1	18	-15	-1	22	-6	·
Cc1ccc(Cn2c(=O)c3ccccc3n3c(CCC(=O)NCCN4CCOCC4)nnc23)cc1	-7	96*	2	6	-1	-7
Cc1ccc(C(C)C)c(OCC(=O)Nn2c(=O)[nH]c3ccccc3c2=O)c1	16	-11	6	16	-1	·
CCOC(=O)[C@H]1[C@H]2COc3ccc(C)cc3[C@@H]2N2C(=O)c3cc(C)ccc3NC(=O)[C@@]12C	13	25	-1	14	-1	·
CN(C)CCCNC(=O)C1(O)c2cc(Br)ccc2NC(=O)N1c1c(F)cccc1F (centres undefined)	9	-4	0	7	-6	·
Cc1ccc(C(=O)/C=C/c2ccc3c(c2)OCCO3)c(O)c1	48	52*	5	24	0	52*
CCN(Cc1ccccc1)C(=O)C1CCN(c2ncnc3c2nc2n3CCCCC2)CC1	14	8	5	18	-3	·
COc1ccc(C(=O)Nc2ccccc2C(=O)Nc2cc(C)ccn2)cc1	50	43*	5	30	1	44*
SMILES	tim23-1 inh	TIM10 inh	UPR CHOP act	tim10-1 inh	XBP1 UPR activ	tim10 confirm
CCOc1ccc(/C=N/NC(=S)Nc2c(C)cccc2C)cc1	31	52*	0	36	-1	4
N#C/C(=N\Nc1cccc(C(F)(F)F)c1)C(=O)c1ccsc1	29	-11	2	39	-1	·
CCCN(CC(=O)Nc1ccccc1C)C(=O)c1nn(CC)c(=O)c2ccccc12	9	3	-1	-12	-2	·
Cc1[nH]c2ccccc2c1CCNC(=O)c1ccc2c(c1[N+](=O)[O-])C(=O)c1ccccc1C2=O	37	45*	6	31	-3	14
Cc1ccc(C(=O)NNC(=O)Cn2ccc(C(F)(F)F)n2)o1	1	7	1	8	-1	·
COc1ccc(OCC(=O)O/N=C(\N)Cc2cccs2)cc1	11	16	2	19	-1	·

Screens (PubChem BioAssay)
